Test results from ChEMBL document CHEMBL3112533, “Synthesis of novel, peptidic kinase inhibitors with cytostatic/cytotoxic activity” (Bioorg Med Chem, 2014).
Active and inactive are the calls of the source. The calls are words filed in the database; no cut-off is given here.

Assays:
Homo sapiens = species on record: Homo sapiens; assay: Inhibition of MEK/ERK1 (unknown origin) using MBP/[gamma-32P]ATP as substrate after 10 mins by scintillation counting
Outline: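 Compound at 10–150 μM in MOPS pH 7.2 buffer with β-glycerophosphate, EGTA, orthovanadate and DTT. [γ-32P]ATP at 10 μCi/reaction, 10 min at 30°C. Phosphorylated MBP was captured on P81 paper and counted by scintillation. Run in quadruplicate and given as % of no-compound control.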

NIH3T3 = assay: Cytotoxicity against mouse NIH/3T3 cells by crystal violet assay; type: cell-based
Outline: (§1)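 Parental NIH-3T3 fibroblasts and Ha-Ras-transfected RAS-3T3 cells were grown in DMEM with 10% FBS, […] and antibiotic-antimycotic at 37°C in 5% CO2. Growth retardation/cytotoxicity was read by crystal violet staining. Compounds came from 10 mM DMSO stocks.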

[1] = Cytotoxicity against mouse RAS-3T3 cells by crystal violet assay; type: functional, cell-based; conditions: NIH3T3; outline: as §1
RAS-3T3 [2] = assay: Inhibition of MEK in mouse RAS-3T3 cells assessed as effect on unphosphorylated ERK1/2 at 40 uM by Western-blot analysis; type: cell-based
Outline: (§2)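 RAS-3T3 cells were starved overnight in 2% FBS, then given 10% FBS medium with compound for 4 h. Cells were lysed in Triton X-100/Tris/EDTA/NaCl buffer with protease inhibitors. 50 μg of protein was run on 10% SDS-PAGE and blotted to nitrocellulose, with loading checked by Ponceau. Blots were probed with anti-pERK and anti-total ERK antibodies and detected by HRP chemiluminescence. Untreated cells were controls.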

[3] = target: Epidermal growth factor receptor (Homo sapiens) (UniProt P00533); assay: Inhibition of EGFR (unknown origin) at 10 uM
Outline: (§3)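 ADP-Glo luminescent kinase assay. Inhibitor at 10 μM was preincubated with kinase (1 ng) for 10 min at 25°C. Substrate (10–60 μM) and ATP (25 μM) were then added and the mix incubated 1 h at 24°C. ADP-Glo reagent was added for 40 min, then detection reagent for 30 min, and luminescence was read. Activity is given as % of uninhibited kinase. Mean ± SD of 2 independent experiments.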

[4] = target: Platelet-derived growth factor receptor beta (Homo sapiens) (UniProt P09619); assay: Inhibition of PDGFRbeta (unknown origin) at 10 uM; outline: as §3
[5] = target: Vascular endothelial growth factor receptor 2 (Homo sapiens) (UniProt P35968); assay: Inhibition of KDR (unknown origin) at 10 uM; outline: as §3
[6] = target: TRAF2 and NCK-interacting protein kinase (Homo sapiens) (UniProt Q9UKE5); assay: Inhibition of TNIK (unknown origin) at 10 uM; outline: as §3
[7] = target: Tyrosine-protein kinase BTK (Homo sapiens) (UniProt Q06187); assay: Inhibition of BTK (unknown origin) at 10 uM; outline: as §3
[8] = target: T1, Tyrosine-protein kinase JAK3 (Homo sapiens) (UniProt P52333); assay: Inhibition of JAK3 (unknown origin) at 10 uM; outline: as §3
T1 sequence (whole entry): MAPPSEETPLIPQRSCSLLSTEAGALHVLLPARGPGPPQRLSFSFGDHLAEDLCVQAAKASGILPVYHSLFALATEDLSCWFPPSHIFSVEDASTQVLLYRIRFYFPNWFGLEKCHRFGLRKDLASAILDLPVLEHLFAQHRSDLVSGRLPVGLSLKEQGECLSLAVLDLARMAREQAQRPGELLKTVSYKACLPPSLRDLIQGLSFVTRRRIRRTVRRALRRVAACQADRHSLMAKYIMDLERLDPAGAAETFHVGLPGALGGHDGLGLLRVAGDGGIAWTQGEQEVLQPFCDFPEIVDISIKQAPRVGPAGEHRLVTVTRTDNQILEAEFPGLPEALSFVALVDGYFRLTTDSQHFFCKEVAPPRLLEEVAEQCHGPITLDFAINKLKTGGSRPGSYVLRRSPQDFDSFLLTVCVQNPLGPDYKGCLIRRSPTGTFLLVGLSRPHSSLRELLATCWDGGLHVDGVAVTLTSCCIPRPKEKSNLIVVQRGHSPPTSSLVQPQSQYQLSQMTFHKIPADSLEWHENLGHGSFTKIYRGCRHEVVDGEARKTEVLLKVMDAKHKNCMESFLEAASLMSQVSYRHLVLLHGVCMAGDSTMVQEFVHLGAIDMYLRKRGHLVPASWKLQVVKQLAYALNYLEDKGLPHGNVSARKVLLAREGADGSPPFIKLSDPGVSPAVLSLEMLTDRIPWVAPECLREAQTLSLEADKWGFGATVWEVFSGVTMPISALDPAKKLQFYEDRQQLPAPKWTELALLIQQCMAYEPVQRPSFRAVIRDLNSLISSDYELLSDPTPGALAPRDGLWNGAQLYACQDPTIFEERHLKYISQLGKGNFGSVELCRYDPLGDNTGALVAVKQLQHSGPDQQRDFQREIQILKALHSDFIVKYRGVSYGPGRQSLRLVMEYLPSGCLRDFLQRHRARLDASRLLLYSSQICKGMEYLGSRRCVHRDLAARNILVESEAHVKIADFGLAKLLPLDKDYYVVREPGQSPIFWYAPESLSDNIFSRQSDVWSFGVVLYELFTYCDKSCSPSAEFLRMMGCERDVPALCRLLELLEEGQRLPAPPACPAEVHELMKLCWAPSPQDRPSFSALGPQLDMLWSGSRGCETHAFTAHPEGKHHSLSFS

[9] = target: Fibroblast growth factor receptor 2 (Homo sapiens) (UniProt P21802); assay: Inhibition of FGFR2 (unknown origin) at 10 uM; outline: as §3
[10] = target: Tyrosine-protein kinase JAK2 (Homo sapiens) (UniProt O60674); assay: Inhibition of JAK2 (unknown origin) at 10 uM; outline: as §3
[11] = target: Serine/threonine-protein kinase pim-1 (Homo sapiens) (UniProt P11309); assay: Inhibition of PIM1 (unknown origin) at 10 uM; outline: as §3
[12] = target: Receptor-type tyrosine-protein kinase FLT3 (Homo sapiens) (UniProt P36888); assay: Inhibition of FLT3 (unknown origin) at 10 uM; outline: as §3
[13] = target: Insulin-like growth factor 1 receptor (Homo sapiens) (UniProt P08069); assay: Inhibition of IGF1R (unknown origin) at 10 uM; outline: as §3
[14] = target: T2, Aurora kinase A (Homo sapiens) (UniProt O14965); assay: Inhibition of aurora-A (unknown origin) at 10 uM; outline: as §3
T2 sequence (whole entry): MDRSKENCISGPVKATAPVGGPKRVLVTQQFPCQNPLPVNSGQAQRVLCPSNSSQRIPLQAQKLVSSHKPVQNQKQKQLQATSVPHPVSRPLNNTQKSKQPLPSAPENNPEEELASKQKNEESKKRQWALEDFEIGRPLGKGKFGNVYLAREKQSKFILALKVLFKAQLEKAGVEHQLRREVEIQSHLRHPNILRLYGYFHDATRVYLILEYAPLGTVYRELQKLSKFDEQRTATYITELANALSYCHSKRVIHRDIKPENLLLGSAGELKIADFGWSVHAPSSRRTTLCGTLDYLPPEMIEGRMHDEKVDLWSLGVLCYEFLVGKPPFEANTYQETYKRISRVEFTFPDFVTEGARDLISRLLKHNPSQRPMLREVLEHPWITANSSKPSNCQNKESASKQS

[15] = target: ALK tyrosine kinase receptor (Homo sapiens) (UniProt Q9UM73); assay: Inhibition of ALK (unknown origin) at 10 uM; outline: as §3
[16] = target: Mitogen-activated protein kinase 3 (Homo sapiens) (UniProt P27361); assay: Competitive inhibition of activated ERK1 (unknown origin) using […] as substrate
Outline: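 Activated pERK1 (20 ng) with inhibitor held at 5 μM and MBP varied from 0.2 to 200 μg per reaction. Non-radioactive ATP at 0.2 μM. Remaining ATP was measured by luciferase luminescence, and activity was taken from ATP consumption. Controls lacked inhibitor but had matching MBP amounts. Mean ± SD from 3 independent experiments.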

[17] = target: Mitogen-activated protein kinase 3 (Homo sapiens) (UniProt P27361); assay: Inhibition of activated ERK1 (unknown origin) using […] as substrate
Outline: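 Activated pERK1 (20 ng) with MBP (20 μg) and compound at final 0.05–5 μM. Non-radioactive ATP at 0.2 μM. Residual ATP was measured by luciferase luminescence, and relative activity was derived from ATP consumption versus compound-free control. Mean ± SD from 3 independent experiments.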

RAS-3T3 [18] = assay: Inhibition of MEK-mediated ERK1/2 phosphorylation in mouse RAS-3T3 cells at 40 uM by ELISA; type: cell-based
Outline: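 RAS-3T3 cells were pre-starved overnight in 2% FBS, then treated with compound in 10% FBS medium for 4 h. Lysates were assayed with a pERK1/2-specific sandwich ELISA and absorbance read at 405 nm. Untreated cells were controls.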

RAS-3T3 [19] = assay: Inhibition of MEK-mediated ERK1/2 phosphorylation in mouse RAS-3T3 cells at 40 uM by Western-blot analysis; type: cell-based; outline: as §2

Sequence of Mitogen-activated protein kinase 3 (Homo sapiens) (P27361 whole entry): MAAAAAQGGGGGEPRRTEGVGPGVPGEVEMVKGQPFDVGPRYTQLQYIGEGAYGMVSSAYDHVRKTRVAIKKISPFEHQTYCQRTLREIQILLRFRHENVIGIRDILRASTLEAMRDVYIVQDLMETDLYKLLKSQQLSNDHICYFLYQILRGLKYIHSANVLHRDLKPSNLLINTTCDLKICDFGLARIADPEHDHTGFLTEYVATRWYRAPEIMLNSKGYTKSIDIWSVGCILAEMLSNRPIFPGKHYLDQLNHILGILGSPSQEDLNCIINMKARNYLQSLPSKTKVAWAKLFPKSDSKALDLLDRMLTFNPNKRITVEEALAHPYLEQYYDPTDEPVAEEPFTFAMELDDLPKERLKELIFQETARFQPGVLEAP
Sequence of Tyrosine-protein kinase BTK (Homo sapiens) (Q06187 whole entry): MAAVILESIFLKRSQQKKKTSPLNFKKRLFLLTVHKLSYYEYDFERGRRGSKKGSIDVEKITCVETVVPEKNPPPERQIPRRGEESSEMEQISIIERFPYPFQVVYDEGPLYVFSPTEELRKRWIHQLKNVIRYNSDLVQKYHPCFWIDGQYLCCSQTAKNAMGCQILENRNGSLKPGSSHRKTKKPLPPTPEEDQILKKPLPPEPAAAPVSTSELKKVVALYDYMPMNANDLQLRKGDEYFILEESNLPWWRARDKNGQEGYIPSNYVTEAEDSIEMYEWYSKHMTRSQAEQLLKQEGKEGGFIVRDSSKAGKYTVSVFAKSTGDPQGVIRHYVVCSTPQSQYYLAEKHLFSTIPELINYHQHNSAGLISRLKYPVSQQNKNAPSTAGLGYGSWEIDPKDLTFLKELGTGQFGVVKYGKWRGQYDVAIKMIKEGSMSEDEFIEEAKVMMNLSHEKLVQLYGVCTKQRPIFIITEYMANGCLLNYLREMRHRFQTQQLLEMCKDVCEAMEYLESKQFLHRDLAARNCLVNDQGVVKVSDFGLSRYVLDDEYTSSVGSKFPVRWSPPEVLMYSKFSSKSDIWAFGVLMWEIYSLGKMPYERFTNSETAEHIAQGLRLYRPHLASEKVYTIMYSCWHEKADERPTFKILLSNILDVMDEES
Sequence of ALK tyrosine kinase receptor (Homo sapiens) (Q9UM73 19-1620 limits assumed): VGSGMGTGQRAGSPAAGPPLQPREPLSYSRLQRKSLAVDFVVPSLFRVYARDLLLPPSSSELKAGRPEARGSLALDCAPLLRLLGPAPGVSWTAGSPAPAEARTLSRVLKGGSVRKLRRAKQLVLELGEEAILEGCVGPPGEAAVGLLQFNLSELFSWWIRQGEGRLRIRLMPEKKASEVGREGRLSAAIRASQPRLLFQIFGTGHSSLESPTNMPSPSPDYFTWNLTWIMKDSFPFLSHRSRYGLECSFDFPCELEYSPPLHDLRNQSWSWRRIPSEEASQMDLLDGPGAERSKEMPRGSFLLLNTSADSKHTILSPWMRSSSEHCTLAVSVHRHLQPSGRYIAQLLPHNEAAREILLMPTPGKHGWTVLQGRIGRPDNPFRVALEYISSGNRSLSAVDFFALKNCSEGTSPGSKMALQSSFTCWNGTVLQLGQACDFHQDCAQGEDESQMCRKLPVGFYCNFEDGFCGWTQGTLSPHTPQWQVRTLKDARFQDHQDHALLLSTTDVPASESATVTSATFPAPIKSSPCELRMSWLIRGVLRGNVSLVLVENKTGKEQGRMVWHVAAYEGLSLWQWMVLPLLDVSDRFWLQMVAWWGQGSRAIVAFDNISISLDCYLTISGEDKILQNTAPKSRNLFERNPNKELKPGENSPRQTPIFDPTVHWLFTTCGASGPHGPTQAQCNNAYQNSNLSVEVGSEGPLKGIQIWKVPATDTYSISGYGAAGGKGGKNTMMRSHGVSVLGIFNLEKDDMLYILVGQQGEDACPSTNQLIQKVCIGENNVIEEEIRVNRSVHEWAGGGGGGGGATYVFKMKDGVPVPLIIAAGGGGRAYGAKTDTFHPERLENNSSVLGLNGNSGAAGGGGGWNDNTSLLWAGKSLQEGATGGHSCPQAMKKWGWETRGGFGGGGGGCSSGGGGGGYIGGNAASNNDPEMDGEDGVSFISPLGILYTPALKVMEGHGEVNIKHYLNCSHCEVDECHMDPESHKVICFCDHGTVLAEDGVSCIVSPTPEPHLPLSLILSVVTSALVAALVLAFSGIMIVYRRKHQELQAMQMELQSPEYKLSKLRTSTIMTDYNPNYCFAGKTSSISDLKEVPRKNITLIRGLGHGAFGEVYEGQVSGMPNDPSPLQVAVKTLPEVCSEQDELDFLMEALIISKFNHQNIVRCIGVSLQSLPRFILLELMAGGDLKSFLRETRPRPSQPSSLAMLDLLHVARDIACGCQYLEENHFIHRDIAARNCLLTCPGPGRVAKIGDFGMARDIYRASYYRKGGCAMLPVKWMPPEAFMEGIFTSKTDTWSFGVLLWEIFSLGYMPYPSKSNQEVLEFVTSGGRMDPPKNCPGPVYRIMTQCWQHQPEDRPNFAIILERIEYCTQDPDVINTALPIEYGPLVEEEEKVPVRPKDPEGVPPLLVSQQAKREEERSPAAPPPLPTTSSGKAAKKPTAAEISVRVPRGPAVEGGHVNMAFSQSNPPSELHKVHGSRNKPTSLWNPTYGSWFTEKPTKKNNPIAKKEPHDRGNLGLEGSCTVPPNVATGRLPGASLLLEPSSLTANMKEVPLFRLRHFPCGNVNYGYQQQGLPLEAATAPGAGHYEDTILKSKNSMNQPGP
Sequence of Vascular endothelial growth factor receptor 2 (Homo sapiens) (P35968 whole entry): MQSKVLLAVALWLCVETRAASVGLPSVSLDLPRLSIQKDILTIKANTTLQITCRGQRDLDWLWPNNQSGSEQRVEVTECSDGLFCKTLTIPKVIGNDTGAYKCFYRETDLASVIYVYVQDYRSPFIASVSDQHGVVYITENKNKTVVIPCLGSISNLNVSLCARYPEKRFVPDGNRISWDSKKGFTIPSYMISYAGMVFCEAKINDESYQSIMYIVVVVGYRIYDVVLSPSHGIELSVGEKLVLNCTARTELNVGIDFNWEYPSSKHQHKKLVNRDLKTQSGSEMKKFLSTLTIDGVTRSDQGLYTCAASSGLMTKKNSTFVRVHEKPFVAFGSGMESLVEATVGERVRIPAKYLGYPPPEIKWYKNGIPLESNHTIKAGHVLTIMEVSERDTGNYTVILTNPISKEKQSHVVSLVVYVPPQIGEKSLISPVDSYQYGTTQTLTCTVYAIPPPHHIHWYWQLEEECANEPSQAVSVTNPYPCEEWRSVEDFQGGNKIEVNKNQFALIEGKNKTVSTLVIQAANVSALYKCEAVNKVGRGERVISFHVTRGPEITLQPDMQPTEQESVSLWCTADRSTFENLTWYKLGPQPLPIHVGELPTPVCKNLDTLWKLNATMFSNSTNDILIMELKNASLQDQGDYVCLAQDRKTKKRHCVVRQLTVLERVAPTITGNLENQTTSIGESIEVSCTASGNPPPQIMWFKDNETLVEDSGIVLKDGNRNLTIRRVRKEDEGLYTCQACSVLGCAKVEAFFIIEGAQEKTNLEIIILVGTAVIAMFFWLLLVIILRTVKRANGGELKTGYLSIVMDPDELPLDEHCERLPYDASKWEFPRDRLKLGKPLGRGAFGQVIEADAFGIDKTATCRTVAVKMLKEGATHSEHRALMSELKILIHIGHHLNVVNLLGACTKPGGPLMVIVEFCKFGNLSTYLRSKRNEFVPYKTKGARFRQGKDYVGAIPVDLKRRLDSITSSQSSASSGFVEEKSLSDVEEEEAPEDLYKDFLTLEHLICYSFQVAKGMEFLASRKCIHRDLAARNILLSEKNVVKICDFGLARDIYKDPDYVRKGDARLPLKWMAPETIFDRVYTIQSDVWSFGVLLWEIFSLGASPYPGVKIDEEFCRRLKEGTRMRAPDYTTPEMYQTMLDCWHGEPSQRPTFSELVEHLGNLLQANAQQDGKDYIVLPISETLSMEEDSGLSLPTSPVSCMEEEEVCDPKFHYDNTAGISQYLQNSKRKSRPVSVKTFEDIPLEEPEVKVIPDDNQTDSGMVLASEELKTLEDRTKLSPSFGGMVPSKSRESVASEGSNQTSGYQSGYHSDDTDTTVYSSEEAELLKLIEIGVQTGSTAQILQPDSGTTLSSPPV
Sequence of Tyrosine-protein kinase JAK2 (Homo sapiens) (O60674 whole entry): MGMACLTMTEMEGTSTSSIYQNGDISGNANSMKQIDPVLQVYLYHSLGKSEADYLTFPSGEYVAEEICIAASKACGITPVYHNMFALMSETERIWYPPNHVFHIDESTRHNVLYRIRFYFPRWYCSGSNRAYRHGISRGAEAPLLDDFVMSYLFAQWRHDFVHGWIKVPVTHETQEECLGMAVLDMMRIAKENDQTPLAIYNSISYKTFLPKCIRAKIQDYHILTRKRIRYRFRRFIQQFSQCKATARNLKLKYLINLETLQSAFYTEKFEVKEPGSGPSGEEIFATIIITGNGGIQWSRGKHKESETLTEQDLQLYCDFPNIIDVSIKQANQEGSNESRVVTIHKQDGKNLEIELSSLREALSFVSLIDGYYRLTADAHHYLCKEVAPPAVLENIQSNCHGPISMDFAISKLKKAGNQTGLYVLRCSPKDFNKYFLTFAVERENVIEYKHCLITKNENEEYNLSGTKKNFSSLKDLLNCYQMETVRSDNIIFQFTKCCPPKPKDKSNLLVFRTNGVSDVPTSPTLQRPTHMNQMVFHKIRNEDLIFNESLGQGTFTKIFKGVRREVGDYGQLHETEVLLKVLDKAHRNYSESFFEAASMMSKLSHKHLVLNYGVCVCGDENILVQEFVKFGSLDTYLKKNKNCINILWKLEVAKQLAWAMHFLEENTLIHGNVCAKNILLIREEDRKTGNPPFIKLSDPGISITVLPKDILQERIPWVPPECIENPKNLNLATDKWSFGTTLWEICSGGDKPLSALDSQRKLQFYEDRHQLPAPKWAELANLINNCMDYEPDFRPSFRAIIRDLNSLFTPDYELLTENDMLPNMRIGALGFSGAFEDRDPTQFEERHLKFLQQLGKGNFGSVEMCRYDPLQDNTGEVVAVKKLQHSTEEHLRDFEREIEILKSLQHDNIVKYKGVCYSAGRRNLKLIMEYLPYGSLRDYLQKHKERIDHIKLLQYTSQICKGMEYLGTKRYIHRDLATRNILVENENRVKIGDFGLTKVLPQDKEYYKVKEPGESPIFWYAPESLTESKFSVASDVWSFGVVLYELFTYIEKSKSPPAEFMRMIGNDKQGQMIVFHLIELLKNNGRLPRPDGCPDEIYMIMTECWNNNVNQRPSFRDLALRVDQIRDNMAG

SMILES | IC50 (NIH3T3) [µM] | IC50 [1] [µM] | also measured
CCCCCCCCC[C@@H](NC(=O)CNC(=O)OCc1ccccc1)C(=O)NCc1ccc(OC)cc1 | – | – | inhibition (Homo sapiens): Active
CCCCCCCCC[C@H](NC(=O)CNC(=O)OCc1ccccc1)C(=O)NCc1ccc(OC)cc1 | – | – | inhibition (Homo sapiens): Active
CCCCCCCCCC(NC(=O)[C@H](CC(C)C)NC(=O)OCc1ccccc1)C(=O)NCc1ccc(OC)cc1 (mixture of isomers) | > 200 | 50 | –
CCCCCCCCCC(NC(=O)[C@H](Cc1ccccc1)NC(=O)OCc1ccccc1)C(=O)NCc1ccc(OC)cc1 (mixture of isomers) | > 200 | 68 | –
CCCCCCCCCC(NC(=O)[C@H](C)NC(=O)OCc1ccccc1)C(=O)NCc1ccc(OC)cc1 (mixture of isomers) | 150 | 55 | –
CCCCCCCCCC(C(=O)NCc1ccc(OC)cc1)N(C)C(=O)CNC(=O)OCc1ccccc1 (racemic) | 30 | 30 | –
CCCCCCCC(NC(=O)CNC(=O)OCc1ccccc1)C(=O)NC1CCCCC1 (racemic) | 40 | 30 | –
CCCCCCCC(NC(=O)CNC(=O)OCc1ccccc1)C(=O)NCc1ccccc1 (racemic) | 38 | 33 | –
CCCCCCCC(NC(=O)CNC(=O)OCc1ccccc1)C(=O)NCCc1ccccc1 (racemic) | 33 | 20 | –
CCCCCCCC(NC(=O)CNC(=O)OCc1ccccc1)C(=O)NCc1ccc(OC)cc1 (racemic) | 40 | 40 | –
CCCCCCCC(NC(=O)CNC(=O)OCc1ccccc1)C(=O)NCc1ccc(OC)cc1OC (racemic) | 50 | 40 | –
COc1ccc(CNC(=O)C(Cc2ccccc2)NC(=O)CNC(=O)OCc2ccccc2)cc1 (racemic) | > 100 | > 100 | –
COc1ccc(CNC(=O)C(Cc2ccc(OC)cc2)NC(=O)CNC(=O)OCc2ccccc2)cc1 (racemic) | > 100 | > 100 | –
COc1ccc(CNC(=O)C(CCCCCNC(=O)OC(C)(C)C)NC(=O)CNC(=O)OCc2ccccc2)cc1 (racemic) | > 100 | > 100 | –
COc1ccc(CNC(=O)C(NC(=O)CNC(=O)OCc2ccccc2)C2CCCCC2)cc1 (racemic) | 50 | 40 | –
COc1ccc(CNC(=O)C(CC(C)C)NC(=O)CNC(=O)OCc2ccccc2)cc1 (racemic) | > 100 | > 100 | –
CCCCCCCCCC(NC(=O)CNC(=O)OCc1ccccc1)C(=O)NCc1ccc(OC)cc1 (racemic) | 55 | 19 | inhibition (Homo sapiens): Dose-dependent effect
CCCCCCCCCC(NC(=O)CNC(=O)OCc1ccccc1)C(=O)NCCc1ccccc1 (racemic) | – | – | inhibition (RAS-3T3 [2]): inactive; inhibition [3]: inactive; inhibition [4]: inactive; inhibition [5]: inactive; inhibition [6]: inactive; inhibition [7]: inactive; inhibition [8]: inactive; inhibition [9]: inactive; inhibition [10]: inactive; inhibition [11]: inactive; inhibition [12]: inactive; inhibition [13]: inactive; inhibition [14]: inactive; inhibition [15]: inactive; inhibition [16]: Active; inhibition [17]: Dose-dependent effect; inhibition (RAS-3T3 [18]): 90%; inhibition (RAS-3T3 [19]): Active
